Source: ChEMBL document CHEMBL4393719, “Tetrahydro-3-benzazepines with fluorinated side chains as NMDA and σ1 receptor antagonists: Synthesis, receptor affinity, selectivity and antiallodynic activity” (Eur J Med Chem, 2019)
Activity calls are given as the source filed them.

Tests used:
[1] = system: Mus musculus; experiment: Antiallodynic activity in CD-1 mouse model of capsaicin-induced mechanical allodynia assessed as increase in paw withdrawal threshold at 32 mg/kg, sc administered 30 mins before capsaicin addition and measured after 15 mins by von-Frey test; assay type: functional, organism-based
Method in brief: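 Female CD-1 mice given compound or HPMC vehicle sc 30 min before intraplantar capsaicin (1 µg in 20 µL, 1% DMSO). 15 min later, electronic von Frey punctate stimulus (0.5 g) at least 5 mm from injection site; paw withdrawal latency, three trials 30 s apart, 50 s cutoff. % antiallodynic effect = [(LTD−LTS)/(CT−LTS)]×100; 6-8 mice per group, ANOVA with Bonferroni.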

[2] = biological target: Sigma non-opioid intracellular receptor 1 (Cavia porcellus, UniProt Q60492); assay type: cell membranes;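 also: radioligand displacement of [3H]-(+)-pentazocine from guinea pig brain cortex membranes, 120 min incubation, bound radioactivity read by scintillation counting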
Sequence of Sigma non-opioid intracellular receptor 1 (Q60492 whole entry): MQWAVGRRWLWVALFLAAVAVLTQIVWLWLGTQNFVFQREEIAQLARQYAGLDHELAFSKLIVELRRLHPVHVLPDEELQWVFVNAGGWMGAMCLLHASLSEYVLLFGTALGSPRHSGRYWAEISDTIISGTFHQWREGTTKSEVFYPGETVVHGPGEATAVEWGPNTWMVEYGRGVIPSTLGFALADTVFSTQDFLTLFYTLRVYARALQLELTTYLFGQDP

[3] = biological target: T1, Sigma intracellular receptor 2 (Rattus norvegicus, UniProt Q5U3Y7); experiment: Displacement of [3H]-di-o-tolylguanidine from sigma2 receptor in rat liver membranes incubated for 120 mins by scintillation counting method; assay type: cell membranes
T1 sequence (Q5U3Y7 whole entry): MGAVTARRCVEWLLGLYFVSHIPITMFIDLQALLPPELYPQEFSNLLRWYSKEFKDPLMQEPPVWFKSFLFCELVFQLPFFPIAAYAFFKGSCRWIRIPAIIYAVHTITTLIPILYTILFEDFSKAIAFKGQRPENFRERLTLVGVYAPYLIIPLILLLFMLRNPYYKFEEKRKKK

[4] = Displacement of [3H] ifenprodil from GluN2B/GluN1a (unknown origin) expressed in mouse L(tk-) cell membranes incubated for 120 mins by scintillation counting method; design: species or system Homo sapiens
Method in brief: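 Membranes from mouse L(tk-) cells co-transfected with dexamethasone-inducible GluN1a/GluN2B (1:5), induced 24 h with 4 μM dexamethasone plus 4 μM ketamine.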

[5] = species on record: Sus scrofa; conditions: at 1 µM
[6] = Selectivity ratio of Ki for sigma2 receptor in rat liver membranes to ratio of Ki for GluN2B/GluN1a (unknown origin) expressed in mouse L(tk-) cell membranes; assay type: cell-based
[7] = Selectivity ratio of Ki for sigma1 receptor in guinea pig brain cortex membranes to ratio of Ki for GluN2B/GluN1a (unknown origin) expressed in mouse L(tk-) cell membranes; assay type: cell-based
[8] = biological target: 5-hydroxytryptamine receptor 1A (Homo sapiens) (UniProt P08908); experiment: Displacement of [3H]8-OH-DPAT from human 5HT1A receptor at 1 uM incubated for 2 hrs scintillation counting method relative to control
Sequence of 5-hydroxytryptamine receptor 1A (Homo sapiens) (P08908 whole entry): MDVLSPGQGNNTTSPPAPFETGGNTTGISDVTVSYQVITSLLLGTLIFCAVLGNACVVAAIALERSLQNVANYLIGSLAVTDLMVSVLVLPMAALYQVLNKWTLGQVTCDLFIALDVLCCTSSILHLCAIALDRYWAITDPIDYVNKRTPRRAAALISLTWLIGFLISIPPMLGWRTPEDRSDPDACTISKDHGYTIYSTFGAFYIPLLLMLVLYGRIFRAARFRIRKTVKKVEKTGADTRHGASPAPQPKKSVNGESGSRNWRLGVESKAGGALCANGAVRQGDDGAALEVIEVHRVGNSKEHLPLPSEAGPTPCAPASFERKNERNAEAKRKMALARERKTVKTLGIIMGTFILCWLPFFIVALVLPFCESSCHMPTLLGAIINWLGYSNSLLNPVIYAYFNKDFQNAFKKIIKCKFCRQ
Method in brief: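 Human 5-HT1A-enriched membranes (10 μg), 2 nM [3H]-8-OH-DPAT, 50 mM Tris-HCl/5 mM MgCl2 pH 7.4, 0.1% DMSO final, 2 h at 37 °C; 10 μM 5-HT for nonspecific binding. Compound at 1 μM; radioligand displacement read after GF/C filtration.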

[9] = Stability of compound in phosphate buffer at pH 7.4 after 24 hrs by HPLC analysis; assay type: physicochemical; conditions: pH 7.4, 24 h
Method in brief: (§1)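 Compound (25 μL of 10 mM DMSO stock) added to 1 mL aqueous buffered solution, pH 2 or pH 7.4, stirred 24 h at room temperature, analyzed by HPLC-MS; deemed stable if peak area remained 95–105%.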

[10] = biological target: Sodium-dependent noradrenaline transporter (Homo sapiens) (UniProt P23975); experiment: Displacement of [3H]nisoxetine from recombinant human norepinephrine transporter at 1 uM after 60 mins by scintillation counting method relative to control
Method in brief: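 Human NET-enriched membranes (1 μg), 5 nM [3H]nisoxetine in 50 mM Tris-HCl, 120 mM NaCl, 5 mM KCl, pH 7.4, 1% DMSO final; 60 min at 4 °C; 10 μM desipramine for nonspecific binding. Single 1 μM compound; filtration, displacement of radioligand.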

[11] = system: HepG2; experiment: Cytotoxicity against human HepG2 assessed as reduction in cell viability at 1 to 100 uM after 20 hrs by MTT assay; assay type: cell-based; conditions: hepg2, 20 h
Method in brief: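 HepG2 cells, 3 x 10^4/well, grown 24 h in MEM/10% FBS, then exposed 20 h in serum-free medium to compound at 1, 10, 100 µM (from DMSO solutions). MTT 0.5 mg/mL for 4 h, formazan dissolved in DMSO, OD 550 nm. IC50 taken as lowest concentration giving ≥50% cytotoxicity versus untreated cells; duplicates in two assays (n = 4).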

[12] = Drug metabolism in human liver microsomes at 1 uM incubated for 1 hr in presence of NADPH by UPLC-MS analysis; assay type: ADME, Microsome; conditions: read-out: Drug metabolism
Method in brief: (§2)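 Liver microsomes, compound 1 µM, 37 °C for 1 h in 50 mM Na/K phosphate pH 7.4, 3 mM MgCl2, NADPH-regenerating system, CYP 0.3 nmol/mL. Aliquots at 0, 10, 20, 40, 60 min quenched with cold acetonitrile, supernatants by UPLC-MS/MS; % parent remaining at end reported. Terfenadine as positive control.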

[13] = biological target: Kappa-type opioid receptor (Homo sapiens, UniProt P41145); experiment: Inhibition of KOR (unknown origin)
Sequence of Kappa-type opioid receptor (P41145 whole entry): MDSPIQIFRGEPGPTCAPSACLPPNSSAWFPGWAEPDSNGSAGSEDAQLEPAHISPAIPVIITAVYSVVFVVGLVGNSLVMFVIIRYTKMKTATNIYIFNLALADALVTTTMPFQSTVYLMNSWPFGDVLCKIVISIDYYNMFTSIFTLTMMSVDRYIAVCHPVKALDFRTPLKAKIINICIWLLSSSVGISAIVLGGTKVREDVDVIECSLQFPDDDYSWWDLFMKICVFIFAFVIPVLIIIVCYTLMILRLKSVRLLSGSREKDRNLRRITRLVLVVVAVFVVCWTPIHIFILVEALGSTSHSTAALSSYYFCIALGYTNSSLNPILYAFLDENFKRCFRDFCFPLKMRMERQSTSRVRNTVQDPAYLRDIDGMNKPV

[14] = system: HepG2; experiment: Cytotoxicity against human HepG2 assessed as reduction in cell viability at 1 to 100 uM after 20 hrs by neutral red uptake assay; assay type: cell-based; conditions: hepg2, 20 h
Method in brief: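 HepG2 seeded 3 x 10^4/well, 24 h, then 20 h serum-free exposure at 1, 10 or 100 µM. Neutral red 50 µg/mL for 3 h, washed, dye extracted with 50% ethanol/1% acetic acid, OD 550 nm. IC50 assigned as lowest concentration reaching ≥50% cytotoxicity against untreated cells; n = 4 (duplicate, two assays).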

[15] = biological target: CYP2D6 (Homo sapiens, UniProt P10635); experiment: Inhibition of recombinant human CYP2D6 at 1 uM by fluorescence probe substrate-based flurometric analysis; assay type: ADME
Sequence of CYP2D6 (P10635 whole entry): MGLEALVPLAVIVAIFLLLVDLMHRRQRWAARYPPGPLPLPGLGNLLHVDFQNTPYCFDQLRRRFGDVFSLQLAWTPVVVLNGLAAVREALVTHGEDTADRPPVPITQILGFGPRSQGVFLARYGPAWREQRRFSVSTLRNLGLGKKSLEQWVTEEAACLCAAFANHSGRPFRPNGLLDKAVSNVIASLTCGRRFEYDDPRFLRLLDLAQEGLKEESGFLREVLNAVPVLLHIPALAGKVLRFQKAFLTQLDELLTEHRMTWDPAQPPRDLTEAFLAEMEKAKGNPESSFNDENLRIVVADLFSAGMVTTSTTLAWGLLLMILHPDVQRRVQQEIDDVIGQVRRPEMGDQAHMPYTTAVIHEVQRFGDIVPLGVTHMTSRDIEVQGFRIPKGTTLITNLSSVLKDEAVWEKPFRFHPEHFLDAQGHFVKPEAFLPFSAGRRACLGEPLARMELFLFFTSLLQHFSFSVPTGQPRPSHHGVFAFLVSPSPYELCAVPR

[16] = biological target: Histamine H1 receptor (Homo sapiens) (UniProt P35367); experiment: Displacement of [3H]pyrilamine from human recombinant histamine H1 receptor at 1 uM after 90 mins by scintillation counting method relative to control
Sequence of Histamine H1 receptor (Homo sapiens) (P35367 whole entry): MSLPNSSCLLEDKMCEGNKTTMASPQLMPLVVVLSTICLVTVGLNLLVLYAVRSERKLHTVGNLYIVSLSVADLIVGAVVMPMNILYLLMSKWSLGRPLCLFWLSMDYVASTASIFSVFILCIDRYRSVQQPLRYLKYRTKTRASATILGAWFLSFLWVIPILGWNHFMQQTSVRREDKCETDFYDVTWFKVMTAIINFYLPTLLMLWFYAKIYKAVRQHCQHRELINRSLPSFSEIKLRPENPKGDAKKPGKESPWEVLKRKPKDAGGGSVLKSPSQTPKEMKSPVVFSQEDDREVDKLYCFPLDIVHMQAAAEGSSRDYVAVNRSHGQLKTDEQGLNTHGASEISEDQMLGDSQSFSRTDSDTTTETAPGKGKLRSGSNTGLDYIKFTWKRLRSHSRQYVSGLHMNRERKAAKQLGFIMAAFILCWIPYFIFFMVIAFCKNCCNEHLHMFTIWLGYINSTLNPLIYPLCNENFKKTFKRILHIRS
Method in brief: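 Human H1 receptor-enriched membranes (25 μg) with 2.4 nM [3H]pyrilamine in Na+/K+ phosphate buffer pH 7.4, 0.1% DMSO, 90 min, 25 °C; 10 μM triprolidine for nonspecific binding. Single 1 μM test concentration; filtration-based readout of displacement.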

[17] = Drug metabolism in mouse liver microsomes at 1 uM incubated for 1 hr in presence of NADPH by UPLC-MS analysis; assay type: ADME, Microsome; conditions: read-out: Drug metabolism; method in brief: as §2
[18] = biological target: Sodium-dependent dopamine transporter (Homo sapiens) (UniProt Q01959); experiment: Displacement of [3H]GBR12935 from human DAT at 1 uM after 120 mins by scintillation counting method relative to control
Method in brief: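 DAT-enriched human membranes (5 µg), 2 nM [3H]GBR12935 in 50 mM Tris-HCl/100 mM NaCl pH 7.4, 0.1% DMSO, 120 min at 4 °C; 10 µM GBR12909 for nonspecific binding. Compound at 1 µM; displacement measured after filtration.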

[19] = biological target: T2, Mu-type opioid receptor (Homo sapiens, UniProt P35372); experiment: Displacement of [3H]DAMGO from human MOR expressed in CHO-K1 cells membranes after 60 mins by micro beta scintillation counting method; assay type: cell membranes
T2 sequence (P35372 whole entry): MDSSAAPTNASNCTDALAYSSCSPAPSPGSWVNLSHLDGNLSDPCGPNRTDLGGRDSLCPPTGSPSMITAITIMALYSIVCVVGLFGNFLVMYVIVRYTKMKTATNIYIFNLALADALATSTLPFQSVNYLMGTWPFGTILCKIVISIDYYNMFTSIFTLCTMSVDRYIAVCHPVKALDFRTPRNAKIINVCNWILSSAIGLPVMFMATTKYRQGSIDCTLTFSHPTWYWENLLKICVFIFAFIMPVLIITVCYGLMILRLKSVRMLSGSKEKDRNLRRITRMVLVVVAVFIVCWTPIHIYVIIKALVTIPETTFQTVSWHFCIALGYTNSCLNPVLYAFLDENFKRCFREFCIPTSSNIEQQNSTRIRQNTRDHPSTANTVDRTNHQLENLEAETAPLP
Method in brief: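 Human MOR in CHO-K1 membranes (20 µg) with 1 nM [3H]DAMGO in 50 mM Tris-HCl, 5 mM MgCl2, pH 7.4, 27 °C for 60 min. Test compound at five concentrations; 10 µM naloxone defines nonspecific binding. Filtered, washed thrice with ice-cold 10 mM Tris-HCl, counted by liquid scintillation.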

[20] = biological target: 5-hydroxytryptamine receptor 2B (Homo sapiens) (UniProt P41595); experiment: Displacement of [3H]-LSD from recombinant human 5HT2B receptor at 1 uM after 30 mins by scintillation counting method relative to control
Sequence of 5-hydroxytryptamine receptor 2B (Homo sapiens) (P41595 whole entry): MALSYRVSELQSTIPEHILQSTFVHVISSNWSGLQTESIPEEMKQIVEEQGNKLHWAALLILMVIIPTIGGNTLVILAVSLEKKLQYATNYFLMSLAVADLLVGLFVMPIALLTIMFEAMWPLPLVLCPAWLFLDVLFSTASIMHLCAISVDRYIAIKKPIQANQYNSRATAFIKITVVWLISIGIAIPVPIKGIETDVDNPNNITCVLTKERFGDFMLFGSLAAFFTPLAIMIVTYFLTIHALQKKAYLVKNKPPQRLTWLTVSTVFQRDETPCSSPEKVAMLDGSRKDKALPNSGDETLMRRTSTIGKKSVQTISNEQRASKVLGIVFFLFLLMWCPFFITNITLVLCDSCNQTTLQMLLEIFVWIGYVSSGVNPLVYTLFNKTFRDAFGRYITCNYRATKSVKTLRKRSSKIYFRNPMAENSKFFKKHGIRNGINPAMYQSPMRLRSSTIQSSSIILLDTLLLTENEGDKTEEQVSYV
Method in brief: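 Human 5-HT2B-enriched membranes (5 µg), 1 nM [3H]LSD in 50 mM Tris-HCl, 4 mM CaCl2, 1% ascorbic acid, pH 7.4, 0.1% DMSO; 30 min, 37 °C; 50 µM 5-HT for nonspecific binding. Single 1 µM compound concentration; displacement after filtration.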

[21] = biological target: T2, Mu-type opioid receptor; experiment: Agonist activity at MOR (unknown origin) by cAMP assay; assay type: functional
[22] = biological target: Sodium-dependent serotonin transporter (Homo sapiens) (UniProt P31645); experiment: Displacement of [3H]imipramine from human serotonin transporter at 1 uM after 30 mins by scintillation counting method relative to control
Method in brief: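 Human SERT-enriched membranes (3.5 μg) incubated 30 min at 27 °C with 3 nM [3H]imipramine in Tris-HCl/120 mM NaCl/5 mM KCl pH 7.4, 0.1% DMSO; 200 μM imipramine for nonspecific binding. Compound at 1 μM; displacement after filtration.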

[23] = biological target: Delta-type opioid receptor (Homo sapiens, UniProt P41143); experiment: Inhibition of DOR (unknown origin)
Sequence of Delta-type opioid receptor (P41143 whole entry): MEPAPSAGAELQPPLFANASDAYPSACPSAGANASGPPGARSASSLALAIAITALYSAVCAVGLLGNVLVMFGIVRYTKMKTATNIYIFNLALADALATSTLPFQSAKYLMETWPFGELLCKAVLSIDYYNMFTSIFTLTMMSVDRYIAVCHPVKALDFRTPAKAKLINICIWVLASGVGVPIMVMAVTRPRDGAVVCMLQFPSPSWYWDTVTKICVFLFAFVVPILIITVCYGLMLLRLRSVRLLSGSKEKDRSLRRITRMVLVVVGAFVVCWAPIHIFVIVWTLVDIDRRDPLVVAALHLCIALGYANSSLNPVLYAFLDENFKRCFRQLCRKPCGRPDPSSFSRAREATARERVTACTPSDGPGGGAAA

[24] = biological target: Voltage-gated inwardly rectifying potassium channel KCNH2 (Homo sapiens, UniProt Q12809); experiment: Inhibition of human ERG expressed in CHO cells at -80 mV holding potential by automated patch clamp electrophysiology assay; assay type: cell-based
Sequence of Voltage-gated inwardly rectifying potassium channel KCNH2 (Q12809 whole entry): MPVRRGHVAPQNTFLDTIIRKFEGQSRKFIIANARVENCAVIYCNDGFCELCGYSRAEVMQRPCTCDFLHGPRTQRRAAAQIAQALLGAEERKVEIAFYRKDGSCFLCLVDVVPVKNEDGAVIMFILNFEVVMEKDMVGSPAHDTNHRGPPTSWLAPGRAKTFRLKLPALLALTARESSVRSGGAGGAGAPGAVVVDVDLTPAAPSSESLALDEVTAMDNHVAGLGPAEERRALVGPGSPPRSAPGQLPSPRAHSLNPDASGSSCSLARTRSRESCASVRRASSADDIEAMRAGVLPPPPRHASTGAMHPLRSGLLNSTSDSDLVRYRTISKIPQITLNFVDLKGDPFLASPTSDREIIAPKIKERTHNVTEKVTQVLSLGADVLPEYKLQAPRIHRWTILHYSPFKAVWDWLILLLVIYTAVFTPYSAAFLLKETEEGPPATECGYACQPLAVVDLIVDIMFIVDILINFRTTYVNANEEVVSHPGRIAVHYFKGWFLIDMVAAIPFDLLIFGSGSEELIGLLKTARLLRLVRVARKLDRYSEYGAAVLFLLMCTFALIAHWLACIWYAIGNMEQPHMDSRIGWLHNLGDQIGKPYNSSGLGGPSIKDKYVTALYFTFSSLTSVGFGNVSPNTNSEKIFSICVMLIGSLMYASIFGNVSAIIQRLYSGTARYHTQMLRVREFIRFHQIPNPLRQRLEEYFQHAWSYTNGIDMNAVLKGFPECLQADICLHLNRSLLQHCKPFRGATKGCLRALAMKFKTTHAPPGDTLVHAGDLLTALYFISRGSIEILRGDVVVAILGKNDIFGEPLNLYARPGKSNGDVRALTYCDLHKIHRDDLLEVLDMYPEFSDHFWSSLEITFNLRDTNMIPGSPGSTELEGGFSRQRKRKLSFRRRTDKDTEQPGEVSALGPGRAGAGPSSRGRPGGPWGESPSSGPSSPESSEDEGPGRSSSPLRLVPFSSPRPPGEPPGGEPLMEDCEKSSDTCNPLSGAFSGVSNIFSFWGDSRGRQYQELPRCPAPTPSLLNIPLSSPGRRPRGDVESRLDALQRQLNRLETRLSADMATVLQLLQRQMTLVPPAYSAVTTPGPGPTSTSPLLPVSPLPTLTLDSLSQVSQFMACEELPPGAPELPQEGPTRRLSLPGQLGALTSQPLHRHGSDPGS

[25] = Drug metabolism in rat liver microsomes at 1 uM incubated for 1 hr in presence of NADPH by UPLC-MS analysis; assay type: ADME, Microsome; conditions: read-out: Drug metabolism; method in brief: as §2
[26] = Stability of compound in aqueous HCl solution at pH 2 after 24 hrs by HPLC analysis; assay type: physicochemical; conditions: buffer, pH 2, 24 h; method in brief: as §1
[27] = biological target: Alpha-1A adrenergic receptor (Homo sapiens) (UniProt P35348); experiment: Displacement of [3H]prazosin from human adrenergic alpha1A receptor at 1 uM after 90 mins by scintillation counting method relative to control
Sequence of Alpha-1A adrenergic receptor (Homo sapiens) (P35348 whole entry): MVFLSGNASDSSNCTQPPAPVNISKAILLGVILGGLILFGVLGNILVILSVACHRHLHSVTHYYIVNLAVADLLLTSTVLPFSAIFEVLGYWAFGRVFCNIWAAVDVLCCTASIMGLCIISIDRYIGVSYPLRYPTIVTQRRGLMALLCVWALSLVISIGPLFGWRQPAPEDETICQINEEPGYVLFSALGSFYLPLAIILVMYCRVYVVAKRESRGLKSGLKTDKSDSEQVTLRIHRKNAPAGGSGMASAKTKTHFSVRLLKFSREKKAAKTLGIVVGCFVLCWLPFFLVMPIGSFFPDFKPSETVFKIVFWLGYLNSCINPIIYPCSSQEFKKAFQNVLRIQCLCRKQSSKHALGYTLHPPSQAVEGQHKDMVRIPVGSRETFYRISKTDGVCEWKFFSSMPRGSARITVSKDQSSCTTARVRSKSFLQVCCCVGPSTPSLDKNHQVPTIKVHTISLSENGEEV
Method in brief: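 α1A adrenoceptor-enriched human membranes (10 µg), 0.2 nM [3H]prazosin in 50 mM HEPES, 5 mM MgCl2, 1 mM CaCl2, 0.2% BSA, pH 7.4; 90 min at 25 °C; 1 µM prazosin for nonspecific binding. Compound tested at 1 µM; bound ligand collected by filtration.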

Row | Compound | Ki [2] [nM] | Ki [3] [nM] | inhibition [5] [%] | Ki [4] [nM] | other results
1 | CN1CCN(CCc2ccc(Cl)c(Cl)c2)CC1 |  |  |  |  | Activity [1]: Active
2 | OC1CN(CC(F)CCc2ccccc2)CCc2cc(OCc3ccccc3)ccc21 (stereo unspecified) | 393 | 1400 | 0 | 784 | Ratio Ki [6]: 2
3 | COc1ccc2c(c1)CCN(CC(F)CCc1ccccc1)CC2 (stereo unspecified) | 213 | 740 | 0 | 602 | 
4 | OC1CN(CCCCc2ccccc2)CCc2cc(OCc3ccccc3)ccc21 (stereo unspecified) |  |  |  | 505 | Ratio Ki [6]: 2
5 | OC(CN1CCC(Cc2ccc(F)cc2)CC1)c1ccc(Cl)cc1 (stereo unspecified) [ELIPRODIL] |  |  |  | 13 | 
6 | FC(CCc1ccccc1)CN1CCc2ccccc2CC1 (stereo unspecified) | 108 | 333 | 0 | 239 | 
7 | COc1ccc2c(c1)CCN(CC(F)CCc1ccccc1)CC2O (stereo unspecified) | 585 | 7900 | 0 | 506 | Ratio Ki [6]: 15
8 | Oc1ccc2c(c1)CCN(CCCCc1ccccc1)CC2 | 32 | 12 |  | 9.9 | Ratio Ki [7]: 2 to 3
9 | COc1ccc2c(c1)CCN(CCCCc1ccccc1)CC2 | 11 | 56 | 0 | 55 | 
10 | Oc1ccc2c(c1)CCN(CC(F)CCc1ccccc1)CC2 (stereo unspecified) | 70 | 153 | 0 | 86 | 

Now from value to molecule, other results behind:

Row | Ki [2] [nM] | Ki [3] [nM] | inhibition [5] [%] | Compound | Ki [4] [nM] | other results
11 | 17 | 39 |  | Oc1ccc2c(c1)CCN(CCC(F)Cc1ccccc1)CC2 (racemic) [listing 1 of 2 here] | 16 | 
12 | 25 | 63 |  | Oc1ccc2c(c1)CCN(CCC(F)Cc1ccccc1)CC2 (single isomer, unassigned; (-)) | 65 | 
13 | 10 | 49 |  | Oc1ccc2c(c1)CCN(CCC(F)Cc1ccccc1)CC2 (single isomer, unassigned; (+)) | 54 | 
14 | 25 | 524 |  | FCCOc1ccc2c(c1)CCN(CCC(F)Cc1ccccc1)CC2 (stereo unspecified) | 348 | 
15 |  |  | 15 | Oc1ccc2c(c1)CCN(CCC(F)Cc1ccccc1)CC2 (racemic) [listing 2 of 2 here] |  | 
16 |  |  | 35 | Oc1ccc2c(c1)CCN(CCCCc1ccccc1)CC2O (stereo unspecified) |  | Ratio Ki [7]: 2 to 3
17 | 1400 | 130 | 8 | Oc1ccc2c(c1)CCN(CCC(F)Cc1ccccc1)CC2O (stereo unspecified) | 422 | Ratio Ki [7]: 2 to 3
18 | 210 | 4500 | 0 | COc1ccc2c(c1)CCN(CCC(F)Cc1ccccc1)CC2O (stereo unspecified) | 630 | Ratio Ki [6]: 7
19 | 8 | 48 | 0 | FC(CCN1CCc2ccccc2CC1)Cc1ccccc1 (stereo unspecified) | 30 | inhibition [8]: 72%; Stability [9]: Stable; inhibition [10]: < 50%; Activity [11]: Toxic; metabolised at 1 h, 1 µM [12]: 100%; Ki [13]: > 1000 nM; Activity [14]: Toxic; inhibition at 1 µM [15]: 85%; inhibition [16]: < 50%; metabolised at 1 h, 1 µM [17]: 100%; inhibition [18]: < 50%; Ki [19]: 406 nM; inhibition [20]: < 50%; EC50 [21]: > 10000 nM; inhibition [22]: < 50%; Ki [23]: > 1000 nM; IC50 [24]: 1180 nM; metabolised at 1 h, 1 µM [25]: 100%; Stability [26]: Stable; inhibition [27]: < 50%
20 | 185 | 643 |  | FC(CCOc1ccc2c(c1)CCN(CCC(F)Cc1ccccc1)CC2)Cc1ccccc1 (stereo unspecified) | 249 | 
21 | 183 | 1800 | 0 | OC1CN(CCC(F)Cc2ccccc2)CCc2cc(OCc3ccccc3)ccc21 (stereo unspecified) | 813 | Ratio Ki [6]: 2
